Inhibition and IC50 data for 39 molecules are collected here from ChEMBL document CHEMBL3098068 (Eur J Med Chem, 2014).

For assay [1], the target named is Aldo-keto reductase family 1 member B1 (Rattus norvegicus) (UniProt P07943). The assay is described as follows: Inhibition of rat kidney NADPH-dependent aldose reductase assessed as DL-glyceraldehyde conversion to glycerol at 1 uM preincubated for 20 mins followed by NADPH addition measured after 5 mins by UV-Visible spectrophotometric analysis relative to control. The gist of the method: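 Enzyme source: supernatant of rat kidney homogenized in ice-cold 50 mM potassium phosphate pH 7.4, centrifuged 12,000 rpm 30 min, stored at -80 °C. Assay mix: 0.1 M potassium phosphate pH 6.2, DL-glyceraldehyde, lithium sulphate, mercaptoethanol. Compound (1 µM in DMSO) preincubated with enzyme 20 min at 37 °C. Blank without NADPH incubated 5 min at 37 °C. NADPH added to start. A340 decrease read. %inhibition = 100-[T/C]×100.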

Assay [2] has the same target. As to the kind of experiment: (§1) Inhibition of rat kidney NADPH-dependent aldose reductase assessed as DL-glyceraldehyde conversion to glycerol preincubated for 20 mins followed by NADPH addition measured after 5 mins by UV-Visible spectrophotometric analysis.
Assay [3] has as its target Aldo-keto reductase family 1 member B1 (Rattus norvegicus, UniProt P07943). Described as §1.

Broadly, the inhibition is the relative decrease from the control value, in per cent. For `N#CC(=C\c1ccco1)/C=C1\SC(=S)NC1=O`, the inhibition in assay [1] is below 50%.
As to `COc1ccc(/C=C(C#N)/C=C2\SC(=S)N(c3ccc(CC(=O)O)cc3)C2=O)cc1`, in assay [1], the inhibition is below 50%.
By IC50 is commonly meant the midpoint of a concentration-inhibition curve. With `Cc1ccc(/C=C(C#N)/C=C2\SC(=S)NC2=O)cc1`, the inhibition entry in assay [2] was “Dose-dependent effect”; in assay [1] it was above 50%. In addition, the IC50 in assay [3] stood at 690 nM.
As to `N#CC(=C\c1ccc(F)cc1)/C=C1\SC(=S)NC1=O`, the inhibition in assay [1] was below 50%.
As to `CCc1ccc(/C=C(C#N)/C=C2\SC(=S)NC2=O)cc1`, the inhibition in assay [1] is below 50%.
On the same count and under the same terms, the value for `N#CC(=C\c1ccc(Cl)cc1)/C=C1\SC(=S)NC1=O` was below 50%.
Take `N#CC(=C\c1ccccc1)/C=C1\SC(=S)N(CC(=O)O)C1=O`: the inhibition result is “Dose-dependent effect” in assay [2] and above 50% in assay [1]. Besides, the half-maximal inhibitory concentration (IC50) in assay [3] turned out to be 750 nM.
Take `N#CC(=C\c1ccc(C(F)(F)F)cc1)/C=C1\SC(=S)N(CC(=O)O)C1=O`: the inhibition in assay [1] is below 50%.
`Cc1ccc(/C=C(C#N)/C=C2\SC(=S)N(c3ccc(CC(=O)O)cc3)C2=O)cc1`: the inhibition in assay [1] is below 50%.
`N#CC(=C\c1cccs1)/C=C1\SC(=S)N(CC(=O)O)C1=O`: the inhibition in assay [1] is below 50%.
On the same count and under the same terms, then `Cc1ccc(/C=C(C#N)/C=C2\SC(=S)N(c3ccc(C(=O)O)cc3)C2=O)cc1`, with below 50%.
Regarding `N#CC(=C\c1ccccc1)/C=C1\SC(=S)N(c2ccc(C(=O)O)cc2)C1=O`, the inhibition result in assay [2] was “Dose-dependent effect”; in assay [1], above 50%. The IC50 in assay [3] came to 220 nM.
As for `N#CC(=C\c1ccco1)/C=C1\SC(=S)N(c2ccc(C(=O)O)cc2)C1=O`, the inhibition in assay [1] was below 50%.
On the same count and under the same terms, then `N#CC(=C\c1ccc(Cl)cc1)/C=C1\SC(=S)N(CC(=O)O)C1=O`, with below 50%; and `N#CC(=C\c1ccc(Cl)cc1)/C=C1\SC(=S)N(c2ccc(C(=O)O)cc2)C1=O`, with below 50%; and `CCc1ccc(/C=C(C#N)/C=C2\SC(=S)N(CC(=O)O)C2=O)cc1`, with below 50%.
The same measure, in the same setting: then `CC(C)c1ccc(/C=C(C#N)/C=C2\SC(=S)N(c3ccc(CC(=O)O)cc3)C2=O)cc1`, with below 50%.
Still for that read-out and setting: the value for `N#CC(=C\c1ccc(F)cc1)/C=C1\SC(=S)N(c2ccc(C(=O)O)cc2)C1=O` was below 50%.
With `COc1ccc(/C=C(C#N)/C=C2\SC(=S)N(CC(=O)O)C2=O)cc1`, the inhibition in assay [1] was below 50%.
Turning to `N#CC(=C\c1ccccc1)/C=C1\SC(=S)NC1=O`, the inhibition in assay [1] was below 50%.
Same read-out and setting: the value for `N#CC(=C\c1ccc(Br)cc1)/C=C1\SC(=S)NC1=O` was below 50%; that for `N#CC(=C\c1cccs1)/C=C1\SC(=S)N(c2ccc(C(=O)O)cc2)C1=O` was below 50%.
Still for that read-out and setting: the value for `N#CC(=C\c1ccc(Br)cc1)/C=C1\SC(=S)N(CC(=O)O)C1=O` was below 50%; that for `N#CC(=C\c1cccc2ccccc12)/C=C1\SC(=S)NC1=O` was below 50%.
For `N#CC(=C\c1ccco1)/C=C1\SC(=S)N(CC(=O)O)C1=O`, the inhibition result in assay [2] was “Dose-dependent effect”; in assay [1], above 50%. Besides, in assay [3], the half-inhibitory concentration (IC50) was determined as 670 nM.
Turning to `COc1ccc(/C=C(C#N)/C=C2\SC(=S)N(c3ccc(C(=O)O)cc3)C2=O)cc1`, the inhibition in assay [1] was below 50%.
The same measure, in the same setting: then `CC(C)c1ccc(/C=C(C#N)/C=C2\SC(=S)N(c3ccc(C(=O)O)cc3)C2=O)cc1`, with below 50%; and `COc1ccc(/C=C(C#N)/C=C2\SC(=S)NC2=O)cc1`, with below 50%.
Same read-out and setting: the value for `CC(C)c1ccc(/C=C(C#N)/C=C2\SC(=S)NC2=O)cc1` was below 50%; that for `N#CC(=C\c1ccc(Br)cc1)/C=C1\SC(=S)N(c2ccc(C(=O)O)cc2)C1=O` was below 50%.
Same read-out and setting: the value for `CCc1ccc(/C=C(C#N)/C=C2\SC(=S)N(c3ccc(C(=O)O)cc3)C2=O)cc1` was below 50%; that for `CC(C)c1ccc(/C=C(C#N)/C=C2\SC(=S)N(CC(=O)O)C2=O)cc1` was below 50%; that for `N#CC(=C\c1cccc2ccccc12)/C=C1\SC(=S)N(c2ccc(C(=O)O)cc2)C1=O` was below 50%.
For the molecule `N#CC(=C\c1ccccc1)/C=C1\SC(=S)N(c2ccc(CC(=O)O)cc2)C1=O`, in assay [1], the inhibition was below 50%.
Same read-out and setting: then `N#CC(=C\c1cccc2ccccc12)/C=C1\SC(=S)N(CC(=O)O)C1=O`, with below 50%; and `Cc1ccc(/C=C(C#N)/C=C2\SC(=S)N(CC(=O)O)C2=O)cc1`, with below 50%.
On to `N#CC(=C\c1cccs1)/C=C1\SC(=S)NC1=O`, for which the inhibition result in assay [2] was “Dose-dependent effect”; in assay [1], above 50%. Also, the IC50 in assay [3] turned out to be 860 nM.
Turning to `N#CC(=C\c1ccc(F)cc1)/C=C1\SC(=S)N(CC(=O)O)C1=O`, the inhibition in assay [1] was below 50%.
As for `CCc1ccc(/C=C(C#N)/C=C2\SC(=S)N(c3ccc(CC(=O)O)cc3)C2=O)cc1`, in assay [1], the inhibition was below 50%.
